Test results published in ChEMBL document CHEMBL1124765, “Synthesis and biological properties of novel phosphotriesters: a new approach to the introduction of biologically active nucleotides into cells” (J Med Chem, 1990).
Converted amounts (≈) assume the structure as drawn. “And” between values parts separate entries of the source, which are not always exact repeats. Equal values may be shown once.

How the values were obtained:
Oryctolagus cuniculus [1] = organism: Oryctolagus cuniculus; assay: Evaluated for the minimum cytotoxic concentration (MCC) upon preincubation of rabbit kidney cells; format: functional
Summary of the method: (§1)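 Primary rabbit kidney cell cultures were exposed to compounds, some preincubated 24 h at 37 °C in medium with 10% fetal calf serum. The minimum cytotoxic concentration was the level causing a microscopically detectable change in normal cell morphology.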

[2] = test system: Vesicular stomatitis virus; assay: Evaluated for the minimum inhibitory concentration (MIC) in primary rabbit kidney (PRK) by 50% against Vesicular stomatitis virus; format: functional
Summary of the method: (§2)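 Confluent primary rabbit kidney cell monolayers were infected with 100 CCID50 of virus. After 1 h adsorption, residual virus was removed and cells were incubated with serial compound concentrations. Cytopathogenicity was scored once it reached completion in untreated infected controls. The endpoint was the concentration reducing virus-induced cytopathogenicity by 50%.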

Mus musculus [3] = assay: Topical treatment of intracutaneous TK- herpes simplex virus type 1 of strain VMW 1837 infection of Nu/nu mice for mean day of appearance of skin lesions and/or paralysis of the hind legs at 3% concentration (v/v in DMSO); format: functional
Summary of the method: (§3)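 Inocula were TK⁻ HSV-1 at 10⁶ CCID50/0.05 mL or HSV-1 KOS at 10^4.7 PFU/0.05 mL. Test formulations in DMSO were applied topically four times daily for 5 days, starting at infection. Skin lesions, hind-leg paralysis and death were recorded daily for 28 (KOS) or 49 (TK⁻) days, with five mice per group.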

Human alphaherpesvirus 2 [4] = assay: Evaluated for the minimum inhibitory concentration (MIC) in primary rabbit kidney (PRK) by 50% against herpes simplex virus type-2 (HSV-2) with strains 196; format: functional
Summary of the method: (§4)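 Confluent primary rabbit kidney cell cultures infected with 100 CCID50 virus; after 1 h adsorption residual virus removed and cells incubated with varying compound concentrations. Cytopathogenicity scored when complete in infected untreated controls; MIC = concentration reducing virus-induced cytopathogenicity by 50%. Compounds tested as such or after preincubation in medium with 10% fetal calf serum, 24 h, 37 °C.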

Human alphaherpesvirus 2 [5] = assay: Evaluated for the minimum inhibitory concentration (MIC) in primary rabbit kidney (PRK) by 50% upon preincubation in medium containing 10% fetal calf serum at 37 degree Celsius for 24 hr against herpes simplex virus type-2 (HSV-2) with strains Ly; format: functional
Summary of the method: (§5)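 Compounds were preincubated in medium with 10% fetal calf serum for 24 h at 37 °C before addition to the cells. Confluent primary rabbit kidney monolayers were infected with 100 CCID50 of virus and adsorbed for 1 h. Residual virus was removed and cells were incubated with varying compound concentrations. The endpoint was 50% reduction of cytopathogenicity, read when infected controls reached full CPE.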

Human alphaherpesvirus 1 [6] = assay: Evaluated for the minimum inhibitory concentration (MIC) in primary rabbit kidney (PRK) by 50% against herpes simplex virus type-1 (HSV-1) with strains F; format: functional; summary of the method: as §4
Human alphaherpesvirus 1 [7] = assay: Evaluated for the minimum inhibitory concentration (MIC) in primary rabbit kidney (PRK) by 50% against TK- herpes simplex virus type 1 (TK- HSV-1) with strain B2006; format: functional; summary of the method: as §2
Human alphaherpesvirus 1 [8] = assay: Evaluated for the minimum inhibitory concentration (MIC) in primary rabbit kidney (PRK) by 50% against herpes simplex virus type-1 (HSV-1) with strains KOS; format: functional; summary of the method: as §4
Human alphaherpesvirus 1 [9] = assay: Evaluated for the minimum inhibitory concentration (MIC) in primary rabbit kidney (PRK) by 50% against herpes simplex virus type-1 (HSV-1) with strains McIntyre; format: functional; summary of the method: as §4
Human alphaherpesvirus 1 [10] = assay: Evaluated for the minimum inhibitory concentration (MIC) in primary rabbit kidney (PRK) by 50% upon preincubation in medium containing 10% fetal calf serum at 37 degree Centigrade for 24 hr against TK- herpes simplex virus type 1 (TK- HSV-1) with st; format: functional; summary of the method: as §5
Human alphaherpesvirus 1 [11] = assay: Evaluated for the minimum inhibitory concentration (MIC) in primary rabbit kidney (PRK) by 50% upon preincubation in medium containing 10% fetal calf serum at 37 degree Celsius for 24 hr against herpes simplex virus type-1 (HSV-1) with strainF; format: functional; summary of the method: as §5
Human alphaherpesvirus 1 [12] = assay: Evaluated for the minimum inhibitory concentration (MIC) in primary rabbit kidney (PRK) by 50% upon pre-incubation in medium containing 10% fetal calf serum at 37 degree Centigrade for 24 hr against TK- herpes simplex virus type 1 (TK- HSV-1) with st; format: functional; summary of the method: as §5
Human alphaherpesvirus 2 [13] = assay: Evaluated for the minimum inhibitory concentration (MIC) in primary rabbit kidney (PRK) by 50% upon preincubation in medium containing 10% fetal calf serum at 37 degree Celsius for 24 hr against herpes simplex virus type-2 (HSV-2) with strains G; format: functional; summary of the method: as §5
Vaccinia virus [14] = assay: Evaluated for the minimum inhibitory concentration (MIC) in primary rabbit kidney (PRK) by 50% against Vaccinia virus; format: functional; details: Orthopoxvirus vaccinia; summary of the method: as §2
Vaccinia virus [15] = assay: Evaluated for the minimum inhibitory concentration (MIC) in primary rabbit kidney (PRK) by 50% upon pre-incubation in medium containing 10% fetal calf serum at 37 degree Centigrade for 24 hr against Vaccinia virus; format: functional; details: Orthopoxvirus vaccinia; summary of the method: as §5
[16] = test system: Vesicular stomatitis virus; assay: Evaluated for the minimum inhibitory concentration (MIC) in primary rabbit kidney (PRK) by 50% upon pre-incubation in medium containing 10% fetal calf serum at 37 degree Centigrade for 24 hr against Vesicular stomatitis virus; format: functional; summary of the method: as §5
Human alphaherpesvirus 1 [17] = assay: Evaluated for the minimum inhibitory concentration (MIC) in primary rabbit kidney (PRK) by 50% upon preincubation in medium containing 10% fetal calf serum at 37 degree Centigrade for 24 hr against herpes simplex virus type-1 (HSV-1) with strain McI; format: functional; summary of the method: as §5
Oryctolagus cuniculus [18] = organism: Oryctolagus cuniculus; assay: Evaluated for the minimum cytotoxic concentration (MCC) upon preincubation of rabbit kidney cells in medium containing 10% fetal calf serum at 37 degree Celsius for 24 hr; format: functional; details: Oryctolagus cuniculus, kidney; read-out: MCC; summary of the method: as §1
Human alphaherpesvirus 1 [19] = assay: Evaluated for the minimum inhibitory concentration (MIC) in primary rabbit kidney (PRK) by 50% upon pre-incubation in medium containing 10% fetal calf serum at 37 degree Centigrade for 24 hr against herpes simplex virus type-1 (HSV-1) with strainKOS; format: functional; summary of the method: as §5
Human alphaherpesvirus 2 [20] = assay: Evaluated for the minimum inhibitory concentration (MIC) in primary rabbit kidney (PRK) by 50% upon preincubation in medium containing 10% fetal calf serum at 37 degree Centigrade for 24 hr against herpes simplex virus type-2 (HSV-2) with strains 19; format: functional; summary of the method: as §5
Human alphaherpesvirus 1 [21] = assay: Evaluated for the minimum inhibitory concentration (MIC) in primary rabbit kidney (PRK) by 50% against TK- herpes simplex virus type 1 (TK- HSV-1) with strain VMW 1837.; format: functional; summary of the method: as §2
Human alphaherpesvirus 2 [22] = assay: Evaluated for the minimum inhibitory concentration (MIC) in primary rabbit kidney (PRK) by 50% against herpes simplex virus type-2 (HSV-2) with strains G; format: functional; summary of the method: as §2
Mus musculus [23] = assay: Topical treatment of intracutaneous TK- herpes simplex virus type 1 of strain VMW 1837 infection of Nu/nu mice for mean day of appearance of skin lesions and/or paralysis of the hind legs at 0.3% concentration (v/v in DMSO); format: functional; summary of the method: as §3
Mus musculus [24] = assay: Topical treatment of intracutaneous TK- herpes simplex virus type 1 of strain VMW 1837 infection of Nu/nu mice for mean day of appearance of skin lesions and/or paralysis of the hind legs at 1% concentration (v/v in DMSO); format: functional; summary of the method: as §3
Human alphaherpesvirus 2 [25] = assay: Evaluated for the minimum inhibitory concentration (MIC) in primary rabbit kidney (PRK) by 50% against herpes simplex virus type-2 (HSV-2) with strains Lyons; format: functional; summary of the method: as §4
Mus musculus [26] = organism: Mus musculus; assay: Mean time survival (MTS) of the mice at the end of 28 or 49 days.; format: functional; summary of the method: as §3
[27] = pKa value was determined; format: physicochemical

## CS(=O)(=O)c1ccc(OP(=O)(OC[C@H]2O[C@@H](n3cc(/C=C/Br)c(=O)[nH]c3=O)C[C@@H]2O)OC[C@H]2O[C@@H](n3cc(/C=C/Br)c(=O)[nH]c3=O)C[C@@H]2O)cc1
Oryctolagus cuniculus [1]
  MCC: > 400 µg/mL
[2]
  MIC: > 400 µg/mL
Mus musculus [3]
  Mean day appearance of lesions: 9.7
Human alphaherpesvirus 2 [4]
  MIC: > 400 µg/mL
Human alphaherpesvirus 2 [5]
  MIC: 200 µg/mL (≈ 227 µM)
Human alphaherpesvirus 1 [6]
  MIC: 2 µg/mL (≈ 2.27 µM)
Human alphaherpesvirus 1 [7]
  MIC: > 400 µg/mL
Human alphaherpesvirus 1 [8]
  MIC: 2 µg/mL (≈ 2.27 µM)
Human alphaherpesvirus 1 [9]
  MIC: 2 µg/mL (≈ 2.27 µM)
Human alphaherpesvirus 1 [10]
  MIC: > 400 µg/mL
Human alphaherpesvirus 1 [11]
  MIC: 0.2 µg/mL (≈ 0.227 µM)
Human alphaherpesvirus 1 [12]
  MIC: 300 µg/mL (≈ 340 µM)
Human alphaherpesvirus 2 [13]
  MIC: 150 µg/mL (≈ 170 µM)
Vaccinia virus [14]
  MIC: > 400 µg/mL
Vaccinia virus [15]
  MIC: 70 µg/mL (≈ 79.3 µM)
[16]
  MIC: > 400 µg/mL
Human alphaherpesvirus 1 [17]
  MIC: 0.7 µg/mL (≈ 0.793 µM)
Oryctolagus cuniculus [18]
  MCC: > 400 µg/mL
Human alphaherpesvirus 1 [19]
  MIC: 0.2 µg/mL (≈ 0.227 µM)
Human alphaherpesvirus 2 [20]
  MIC: > 400 µg/mL
Human alphaherpesvirus 1 [21]
  MIC: > 400 µg/mL
Human alphaherpesvirus 2 [22]
  MIC: > 200 µg/mL
Mus musculus [23]
  Mean day appearance of lesions: 16.7
Mus musculus [24]
  Mean day appearance of lesions: 10.4
Human alphaherpesvirus 2 [25]
  MIC: > 400 µg/mL
Mus musculus [26]
  MTS: 15 days and 24.2 days and 37.8 days

## CSc1ccc(OP(=O)(OC[C@H]2O[C@@H](n3cc(C)c(=O)[nH]c3=O)C[C@@H]2OC(C)=O)OC[C@H]2O[C@@H](n3cc(C)c(=O)[nH]c3=O)C[C@@H]2OC(C)=O)cc1
[27]
  pKa: 9.53
